# Measured values published in ChEMBL document CHEMBL1148516, “Design and evaluation of new antipsoriatic antedrug candidates having 16-en-22-oxa-vitamin D3 structures” (Bioorg Med Chem Lett, 2006).
# How the values were obtained:
# Keratinocyte = test: Antiproliferative activity against human keratinocyte assessed as inhibition of [3H]TdR uptake; type: functional, cell-based
# [1] = target: T1, Vitamin D3 receptor (Gallus gallus) (UniProt O42392); test: Binding affinity to chick VDR
# T1 sequence (whole entry): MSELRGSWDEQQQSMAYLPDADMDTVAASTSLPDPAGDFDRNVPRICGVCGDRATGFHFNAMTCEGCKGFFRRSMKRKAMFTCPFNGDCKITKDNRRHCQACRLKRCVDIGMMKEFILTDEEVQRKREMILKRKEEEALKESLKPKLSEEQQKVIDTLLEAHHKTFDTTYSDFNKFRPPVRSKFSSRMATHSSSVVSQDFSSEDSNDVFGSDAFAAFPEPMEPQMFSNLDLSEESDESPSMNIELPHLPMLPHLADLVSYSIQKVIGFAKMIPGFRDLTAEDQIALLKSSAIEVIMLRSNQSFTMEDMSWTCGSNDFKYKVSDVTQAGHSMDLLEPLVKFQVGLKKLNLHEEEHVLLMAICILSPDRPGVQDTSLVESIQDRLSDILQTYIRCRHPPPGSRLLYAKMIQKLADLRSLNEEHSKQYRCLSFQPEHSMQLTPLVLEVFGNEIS
# Method in brief: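 Receptor affinity is expressed as a percentage relative to calcitriol, set at 100%. Each value is the average of duplicate measurements.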
# Mus musculus = test: Calcemic activity in percutaneously dosed mouse relative to control; type: functional
# Method in brief: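 Mice received a single percutaneous dose of test compound or vehicle, n = 3. Blood ionized Ca (mmol/L) was measured. Activity (%) = (analog Ca − vehicle Ca)/vehicle Ca × 100.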
# [2] = Clearance in rat at 10 ug/kg, iv; type: ADME, organism-based; settings: in vivo, 0.01 mg/kg
# Method in brief: (§1)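 Rats were dosed intravenously at 10 µg/kg or 1000 µg/kg. Total clearance (mL/h/kg) is the mean of 3–4 rats.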
# Homo sapiens = species: Homo sapiens; test: Clearance in human liver S9 fraction; type: ADME
# Method in brief: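 Compound was incubated with human liver S9 in the presence of NADPH. The elimination rate was taken from the time course of compound concentration in the reaction mixture. Clearance is given as mL/min/mg S9 protein, mean of two experiments.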
# [3] = Clearance in rat at 1000 ug/kg, iv; type: ADME, organism-based; settings: in vivo, 1 mg/kg; method in brief: as §1
Activity [1] [%],clearance [2] [mL/min/kg],CL (Homo sapiens) [µL/min/mg],clearance [3] [mL/min/kg],Compound,IC50 (Keratinocyte) [nM],Blood ionized calcium (Mus musculus) [mmol/L]
22.2,,,,C=C1/C(=C\C=C2/CCC[C@]3(C)C([C@H](C)OCC(=O)NC(C)(C)C)=CCC23)C[C@@H](O)C[C@@H]1O (some centres not stated),4.4,2.16
40.1,,,,C=C1/C(=C\C=C2/CCC[C@]3(C)C([C@H](C)OCC(=O)OC(C)(C)C)=CCC23)C[C@@H](O)C[C@@H]1O (some centres not stated),8.9,1.65
34.4,,278,131,C=C1/C(=C\C=C2/CCC[C@]3(C)C([C@H](C)OCC(=O)NCC(F)(F)C(F)(F)F)=CCC23)C[C@@H](O)C[C@@H]1O (some centres not stated),1.9,1.58
18,,,,C=C1/C(=C\C=C2/CCC[C@]3(C)C([C@H](C)OCC(=O)NCC(C)(C)C)=CCC23)C[C@@H](O)C[C@@H]1O (some centres not stated),17.4,1.82
0.04,,,,C=C1/C(=C\C=C2/CCC[C@]3(C)C([C@H](C)OCC(=O)O)=CCC23)C[C@@H](O)C[C@@H]1O (some centres not stated),> 1000,1.38

# More lines, now with the values behind:
Compound,Activity [1] [%],clearance [2] [mL/min/kg],CL (Homo sapiens) [µL/min/mg],clearance [3] [mL/min/kg],IC50 (Keratinocyte) [nM],Blood ionized calcium (Mus musculus) [mmol/L]
C=C1/C(=C\C=C2/CCC[C@]3(C)[C@@H]([C@H](C)OCCC(C)(C)O)CC[C@@H]23)C[C@@H](O)C[C@@H]1O [MAXACALCITOL],20,20.9,7,,22.6,2.6
C=C1/C(=C\C=C2/CCC[C@]3(C)[C@@H]([C@H](C)CCCC(C)(C)O)CC[C@@H]23)C[C@@H](O)C[C@@H]1O,100,,,,,
C=C1/C(=C\C=C2/CCC[C@@]3(C)C2CC[C@@H]3[C@H](C)CCC(=O)OC(C)(C)C)C[C@@H](O)C[C@@H]1O (some centres not stated),,,,,17,1.77
"C=C1/C(=C\C=C2/CCC[C@]3(C)C([C@H](C)OCCC(C)(C)O)=CCC23)CC(O)CC1O (single isomer, unassigned)",,,,,50.4,2.16
C=C1/C(=C\C=C2/CCC[C@]3(C)C([C@H](C)OCC(=O)OC(C)(CC)CC)=CCC23)C[C@@H](O)C[C@@H]1O (some centres not stated),45.1,,1421,94.8,0.8,1.57
C=C1/C(=C\C=C2/CCC[C@@]3(C)C2CC[C@@H]3[C@H](C)OCC(=O)OC(C)(C)C)C[C@@H](O)C[C@@H]1O (some centres not stated),,,,,88.4,1.49
C=C1/C(=C\C=C2/CCC[C@]3(C)C([C@H](C)O)=CCC23)C[C@@H](O)C[C@@H]1O (some centres not stated),0.32,,,,> 1000,1.4
